# Measurements reported in ChEMBL document CHEMBL1629660, “Pharmacodynamics of tigecycline against phenotypically diverse Staphylococcus aureus isolates in a murine thigh model” (Antimicrob Agents Chemother, 2009).
# Legend:
# [1] = Cmax in neutropenic ICR mouse infected with Staphylococcus aureus ATCC 29213 at 50 mg/kg, sc by HPLC; assay type: ADME, organism-based; parameters: dose 50 mg/kg, route subcutaneous; details: in vivo
# Summary of the method: (§1)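 Neutropenic female ICR mice (cyclophosphamide 150 and 100 mg/kg ip, 4 days and 1 day before inoculation), both thighs inoculated im with ~10^7 CFU/ml of ATCC 29213. Single sc doses of 50, 25, 12.5 or 6.25 mg/kg. Cardiac blood taken from groups of six at 8–12 times over 0.5–24 h. Serum measured by HPLC (linear 0.05–5 µg/ml). Two-compartment fit by nonlinear least squares; AUC by trapezoidal rule.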
# [2] = AUC (0 to 24 hrs) in neutropenic ICR mouse infected with Staphylococcus aureus ATCC 29213 at 50 mg/kg, sc by HPLC; assay type: ADME, organism-based; parameters: time < 24 hr, dose 50 mg/kg, route subcutaneous; details: plasma; summary of the method: as §1
# [3] = AUC (0 to 24 hrs) in neutropenic ICR mouse infected with Staphylococcus aureus ATCC 29213 at 25 mg/kg, sc by HPLC; assay type: ADME, organism-based; parameters: time < 24 hr, dose 25 mg/kg, route subcutaneous; details: plasma; summary of the method: as §1
# [4] = Elimination half life in neutropenic ICR mouse infected with methicillin-sensitive Staphylococcus aureus ATCC 29213 at 50 mg/kg, sc by HPLC; assay type: ADME, organism-based; parameters: dose 50 mg/kg, route subcutaneous; details: in vivo, read-out: beta t1/2 (converted); summary of the method: as §1
# [5] = Elimination half life in neutropenic ICR mouse infected with methicillin-sensitive Staphylococcus aureus ATCC 29213 at 25 mg/kg, sc by HPLC; assay type: ADME, organism-based; parameters: dose 25 mg/kg, route subcutaneous; details: in vivo, read-out: beta t1/2 (converted); summary of the method: as §1
# [6] = Elimination half life in neutropenic ICR mouse infected with methicillin-sensitive Staphylococcus aureus ATCC 29213 at 6.25 mg/kg, sc by HPLC; assay type: ADME, organism-based; parameters: dose 6.25 mg/kg, route subcutaneous; details: in vivo, read-out: beta t1/2 (converted); summary of the method: as §1
# [7] = Protein binding in methicillin-sensitive Staphylococcus aureus ATCC 29213-infected neutropenic ICR mouse serum at 50 mg/kg, sc by HPLC; assay type: ADME, organism-based; parameters: dose 50 mg/kg, route subcutaneous; details: read-out: PB (converted)
# [8] = Protein binding in methicillin-sensitive Staphylococcus aureus ATCC 29213-infected neutropenic ICR mouse serum at 25 mg/kg, sc by HPLC; assay type: ADME, organism-based; parameters: dose 25 mg/kg, route subcutaneous; details: read-out: PB (converted)
# [9] = fAUC/MIC in hospital-acquired methicillin-resistant Staphylococcus aureus isolate 56-infected neutropenic ICR mouse at 80% effective exposure index; assay type: functional
# Summary of the method: (§2)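 Single-dose serum PK in infected neutropenic mice (sc 6.25–50 mg/kg; HPLC; two-compartment fit; AUC by trapezoidal rule; lower doses simulated). Free fraction from ultrafiltration of spiked mouse serum, in triplicate. Free exposures divided by modal MIC and plotted against 24-h log10 CFU change with a sigmoidal Emax model; EI50, EI80 and stasis values read from the fitted curves.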
# [10] = fAUC/MIC in hospital-acquired methicillin-resistant Staphylococcus aureus isolate 152-infected neutropenic ICR mouse at 80% effective exposure index; assay type: functional; summary of the method: as §2
# [11] = fAUC/MIC in community acquired methicillin-resistant Staphylococcus aureus isolate 156-infected neutropenic ICR mouse at 80% effective exposure index; assay type: functional; summary of the method: as §2
# [12] = fAUC/MIC in methicillin-sensitive Staphylococcus aureus ATCC 29213-infected neutropenic ICR mouse at 50% effective exposure index; assay type: functional
# Summary of the method: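 fT>MIC, fCmax/MIC and fAUC/MIC were built from the serum pharmacokinetics, protein binding, modal broth-microdilution MIC (triplicate, CLSI) and 24-h thigh CFU change. Each index was fit to a sigmoidal Emax model. EI50, EI80 and stasis exposures were taken from each isolate's curve.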
# [13] = fAUC/MIC in community acquired methicillin-resistant Staphylococcus aureus isolate 144-infected neutropenic ICR mouse at stasis dose; assay type: functional; summary of the method: as §2
# Staphylococcus aureus [14] = test: Antimicrobial activity against hospital-acquired methicillin-resistant Staphylococcus aureus isolate 56 infected in neutropenic ICR mouse assessed as change in bacterial load after 24 hrs; assay type: functional
# Summary of the method: (§3)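 Female ICR mice (~25 g) made neutropenic with cyclophosphamide 150 and 100 mg/kg ip, 4 and 1 days before infection. Each thigh inoculated im with 0.1 ml of ~10^7 CFU/ml from an overnight subculture. Tigecycline sc (0.2 ml) given 2 h later as single or multiple doses of 1.56–50 mg/kg, 1.56–400 mg/kg/day, 3 mice/group. Saline-injected controls. Thighs harvested at 24 h, homogenized in saline, plated on blood agar; log10 CFU change vs 0-h controls.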
# Staphylococcus aureus [15] = test: Antimicrobial activity against community acquired methicillin-resistant Staphylococcus aureus isolate 156 infected in immunocompetent ICR mouse assessed as reduction in bacterial load at […] after 24 hrs; assay type: functional
# Summary of the method: (§4)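 Non-neutropenic ICR mice (no cyclophosphamide). Each thigh inoculated im with 0.1 ml of ~10^8 CFU/ml. Tigecycline given sc once daily at 1.56, 3.13, 6.25 or 12.5 mg/kg starting 2 h post-infection, 3 mice/group. Thighs harvested at 24 h, homogenized, plated on blood agar; log10 CFU change vs 0-h controls.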
# Staphylococcus aureus [16] = test: Antimicrobial activity against community acquired methicillin-resistant Staphylococcus aureus isolate 156 infected in immunocompetent ICR mouse assessed as reduction in bacterial load at […] after 24 hrs; assay type: functional; summary of the method: as §4
# [17] = fAUC/MIC in community acquired methicillin-resistant Staphylococcus aureus isolate 156 infected-immunocompetent ICR mouse at 6.25 […], sc QD; assay type: functional
# Summary of the method: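 Derived from neutropenic-mouse serum PK (HPLC, two-compartment fit) with ultrafiltration protein-binding correction, divided by modal MIC.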
# Staphylococcus aureus [18] = test: Antimicrobial activity against community acquired methicillin-resistant Staphylococcus aureus isolate 156 infected in neutropenic ICR mouse assessed as change in bacterial load at 12.5 […] after 24 hrs; assay type: functional; summary of the method: as §3
# Acinetobacter baumannii = test: Antimicrobial activity against carbapenem-intermediate,-resistant Acinetobacter baumannii assessed as decrease in bacterial count at 0.6 times of MIC after 24 hrs by time kill analysis; assay type: functional
# [19] = r2 for fT>MIC in community acquired methicillin-resistant Staphylococcus aureus isolate 147-infected neutropenic ICR mouse
# [20] = r2 for fT>MIC in community acquired methicillin-resistant Staphylococcus aureus isolate 156-infected neutropenic ICR mouse
# [21] = r2 of fT>MIC in methicillin-sensitive methicillin-sensitive Staphylococcus aureus ATCC 29213-infected neutropenic ICR mouse
# [22] = r2 of fCmax/MIC in community acquired methicillin-resistant Staphylococcus aureus isolate 147-infected neutropenic ICR mouse
# [23] = r2 for fAUC/MIC in community acquired methicillin-resistant Staphylococcus aureus isolate 144-infected neutropenic ICR mouse
# [24] = Protein binding in methicillin-sensitive Staphylococcus aureus ATCC 29213-infected neutropenic ICR mouse serum at 6 µg/ml by HPLC; details: read-out: PB (converted)
# [25] = Protein binding in methicillin-sensitive Staphylococcus aureus ATCC 29213-infected neutropenic ICR mouse serum at 12 µg/ml by HPLC; details: read-out: PB (converted)
# [26] = Protein binding in methicillin-sensitive Staphylococcus aureus ATCC 29213-infected neutropenic ICR mouse serum at 1.5 µg/ml by HPLC; details: read-out: PB (converted)
smiles,measurement,setting,value
CN(C)c1cc(NC(=O)CNC(C)(C)C)c(O)c2c1C[C@H]1C[C@H]3[C@H](N(C)C)C(O)=C(C(N)=O)C(=O)[C@@]3(O)C(O)=C1C2=O [TIGECYCLINE],Cmax,[1],12200 ng/mL
same,AUC(0-t) at 24 h,[2],49200 ng·h/mL
same,AUC(0-t) at 24 h,[3],25200 ng·h/mL
same,half-life,[4],7.36 h
same,half-life,[5],11.8 h
same,half-life,[6],10.5 h
same,fraction unbound,[7],0.071
same,fraction unbound,[8],0.075
same,fAUC/MIC,[9],4.2
same,fAUC/MIC,[10],2.8
same,fAUC/MIC,[11],13
same,fAUC/MIC,[12],0.6
same,fAUC/MIC,[13],2.6
same,log10CFU/ml,Staphylococcus aureus [14],2
same,log10cfu,Staphylococcus aureus [15],1.9
same,log10cfu,Staphylococcus aureus [16],1.8
same,fAUC/MIC,[17],7.2
same,log10CFU/ml,Staphylococcus aureus [18],-1.1
same,log10cfu,Acinetobacter baumannii,1.5
same,r2,[19],0.483%
same,r2,[20],0.894%
same,r2,[21],0.699%
same,r2,[22],0.892
same,r2,[23],0.954
same,fraction unbound,[24],0.069
same,fraction unbound,[25],0.08
same,fraction unbound,[26],0.173
